Compound activity deposited in PubChem by several laboratories.
Most compounds without a hit are left out; they make up all but 2.4% or so of the library.
APOBEC3G inh – inhibitors of human APOBEC3G DNA deaminase. recombinant A3G, ssDNA deamination FAM/TAMRA fluorescence. Q9HC16. 330,000 tested, 0.28% active. inhibition, % at 20 µM. AID 493012;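 active = inhibition of at least 40% at 20 µM, with no more than 30% in the related APOBEC3A deaminase screen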
A3A deaminase – blocks human APOBEC3A ssDNA deamination | inhibition, % at 20 µM | recombinant A3A, FAM/TAMRA ssDNA deamination fluorescence | P31941 | 330,000 tested, 0.41% active | AID 493011;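 active = at least 40% inhibition at 20 µM here, with at most 30% in a related deaminase screen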
HKDC1 inhibitor – blocks human hexokinase HKDC1 activity; 340,000 tested, 0.16% active; Q2TB90; AID 493160; recombinant HKDC1, G6PDH/diaphorase resazurin coupled fluorescence; inhibition, % at 20 µM;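 active = inhibition above about 35% when tested at 20 µM, limit read from the data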
Target sequence (Q2TB90 whole entry, looked up): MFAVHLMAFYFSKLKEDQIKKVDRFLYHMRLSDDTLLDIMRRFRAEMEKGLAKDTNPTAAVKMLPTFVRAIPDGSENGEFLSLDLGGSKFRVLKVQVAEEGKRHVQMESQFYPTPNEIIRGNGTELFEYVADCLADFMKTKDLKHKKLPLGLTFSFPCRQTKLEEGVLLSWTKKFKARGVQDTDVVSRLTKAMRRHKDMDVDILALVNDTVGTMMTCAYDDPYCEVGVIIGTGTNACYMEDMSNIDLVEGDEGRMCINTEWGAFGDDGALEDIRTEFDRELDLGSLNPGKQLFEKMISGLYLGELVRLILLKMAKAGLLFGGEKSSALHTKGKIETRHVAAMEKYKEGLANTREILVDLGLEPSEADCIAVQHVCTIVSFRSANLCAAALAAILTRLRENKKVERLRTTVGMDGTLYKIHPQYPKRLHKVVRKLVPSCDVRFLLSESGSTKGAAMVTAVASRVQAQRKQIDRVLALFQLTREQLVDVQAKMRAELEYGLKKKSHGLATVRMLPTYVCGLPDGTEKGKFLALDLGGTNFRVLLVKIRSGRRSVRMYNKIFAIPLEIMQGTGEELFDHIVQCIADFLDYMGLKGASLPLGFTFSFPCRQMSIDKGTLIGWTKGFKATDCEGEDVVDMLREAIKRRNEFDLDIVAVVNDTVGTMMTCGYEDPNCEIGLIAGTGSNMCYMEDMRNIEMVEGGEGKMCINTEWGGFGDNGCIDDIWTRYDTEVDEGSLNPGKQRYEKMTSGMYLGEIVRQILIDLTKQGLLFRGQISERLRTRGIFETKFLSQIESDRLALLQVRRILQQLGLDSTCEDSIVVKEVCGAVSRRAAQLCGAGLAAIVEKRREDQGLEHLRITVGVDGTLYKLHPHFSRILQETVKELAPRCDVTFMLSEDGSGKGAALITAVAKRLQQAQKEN
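Assay system – recombinant HKDC1 (HK5) hexokinase enzyme, produced in-house · Input – HKDC1 at 5 µg/mL · Reagent – glucose plus 1 mM ATP as hexokinase substrates · Timing – 90 min reaction incubation at room temperature, dark · Measured by – G6PDH/diaphorase-coupled fluorescence, 1 mM NADP, 100 µM resazurin, 525/613 nm · Benchmarks – DMSO-enzyme wells negative, buffer-substituted wells positive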
UBC9 SUMO inh – blocks human SUMOylation mediated by UBC9 | P63279 | HTRF SUMOylation assay, SAE1/SAE2 + UBC9, in vitro | inhibition, % at 35 µM | 290,000 tested, 0.36% active | AID 2006; in the data active = inhibition above about 50%, passing the limit was not always enough
PfG6PD inh – PfG6PD (Plasmodium falciparum) enzyme inhibition; PfGluPho enzyme, NADPH resazurin-diaphorase fluorescence; inhibition, % at 20 µM; 350,000 tested, 0.78% active;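 active = inhibition reaching at least a set limit at 20 µM in the primary screen, cut at about 59% in these data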
PfM18AAP inh – PfM18AAP enzyme inhibition. recombinant PfM18AAP, H-Glu-NHMec fluorogenic cleavage. inhibition, % at 7.35 µM. 290,000 tested, 1.2% active. AID 1822;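 active = inhibition above the campaign mean inhibition over all tested compounds plus 3 SD, cut at about 28% in these data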
PfG6PD confirm – PfG6PD inhibition, single-dose confirmed. 2,400 tested, 34% active. AID 504753. recombinant PfGluPho, NADPH-diaphorase-resazurin fluorescence. shares compounds with PfG6PD inh. inhibition, % at 20 µM;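 active = inhibition of at least 50% at 20 µM in any single replicate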
Diaphorase 10uM – diaphorase inhibition or oxidation at 10 uM NADPH. diaphorase-coupled resazurin reduction, fluorescence, NADPH 10 uM. inhibition, % at 20 µM. 820 tested, 39% active. AID 504862. shares compounds with PfG6PD inh;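 active = average inhibition reaching 50% or more with the compound at 20 µM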;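 also: resorufin red fluorescence formed as diaphorase reduces resazurin using NADPH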
Diaph ctr 30uM – inhibits diaphorase or oxidizes, flagging false PfG6PD hits; shares compounds with PfG6PD inh; Diaphorase/resazurin coupled assay, resorufin fluorescence, 30 uM NADPH; inhibition, % at 20 µM; 820 tested, 29% active; AID 504863;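 active = inhibition averaging 50% or more, tested at 20 µM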
Large screens that a line does not name were inactive (follow-up assays come after a bar, where shown).

CC(C)N1CCN(c2ccc(O)cc2)CC1	PfG6PD inh 72.5 (no result: APOBEC3G inh, A3A deaminase) | PfG6PD confirm inactive
Cc1cc(C(=O)Nc2ccccc2)nn1C(C)(C)C	none
CCC(=NCCC1=CCCCC1)c1c(O)[nH]c(=O)[nH]c1=O	none
Cc1cc(OC(C)C(=O)NCC(O)c2ccccc2)c2c3c(c(=O)oc2c1)CCCC3 (stereo not drawn)	none
CCn1nc(/C=C/c2ccccc2)nc2c(=O)n(C)c(=O)nc1-2	UBC9 SUMO inh 98.6, PfG6PD inh 101.5 | PfG6PD confirm 76.1 | Diaphorase 10uM 92.8 | Diaph ctr 30uM 98.5
COc1cccc(-n2c(/C=C/c3ccc(O)c(O)c3)nc3ccccc3c2=O)c1	PfG6PD inh 63.7, PfM18AAP inh 57.4 | PfG6PD confirm inactive
COC(=O)C1=C(c2ccc(S(C)(=O)=O)cc2)C[C@@H]2CC[C@H]1N2C(=O)N1CCC(O)CC1	none (no result: UBC9 SUMO inh, PfM18AAP inh)
c1ccc2c(c1)-c1cccc3cccc-2c13	none (no result: UBC9 SUMO inh, PfM18AAP inh)
Cc1ccc(/C=C2\C(=O)NC(=S)N(c3ccccc3F)C2=O)s1	PfG6PD inh 66.0 (no result: APOBEC3G inh, A3A deaminase) | PfG6PD confirm 55.9 | Diaphorase 10uM inactive | Diaph ctr 30uM inactive
Cc1ccc(C2N3CCCN23)cc1 (stereo not drawn)	none
O=C1C(Cl)=CC(=Nc2ccc(O)cc2)C=C1Cl	PfG6PD inh 115.7 (no result: UBC9 SUMO inh, PfM18AAP inh) | PfG6PD confirm 110.6 | Diaphorase 10uM 93.3 | Diaph ctr 30uM 81.5
NCCc1cc(O)c(O)cc1O	PfG6PD inh 94.0 (no result: APOBEC3G inh, A3A deaminase, UBC9 SUMO inh, PfM18AAP inh) | PfG6PD confirm 67.7 | Diaphorase 10uM 52.6 | Diaph ctr 30uM inactive
Cc1ccc(-c2nc(N3CCOCC3)s[n+]2-c2ccccc2)cc1	PfG6PD inh 59.8 (no result: APOBEC3G inh, A3A deaminase) | PfG6PD confirm 77.3 | Diaphorase 10uM inactive | Diaph ctr 30uM inactive
COc1ccc(N2C(=O)/C(=C/C=C/c3ccccc3[N+](=O)[O-])C(=O)NC2=S)cc1	PfG6PD inh 60.6 | PfG6PD confirm inactive
COc1cccc(N2C(=O)NC(=O)/C(=C/c3ccc([N+](=O)[O-])s3)C2=O)c1	PfG6PD inh 82.7 | PfG6PD confirm inactive
CCOP(=S)(OCC)Oc1cc(C)oc(=O)c1Cl	PfG6PD inh 62.6 | PfG6PD confirm inactive
CCOC(=O)C1CCN(/C=C2/C(=O)NC(=S)N(c3ccccc3F)C2=O)CC1	none
CCOP(=S)(OCC)Oc1ccc2c(C)c(Cl)c(=O)oc2c1	none (no result: APOBEC3G inh, A3A deaminase, UBC9 SUMO inh, PfM18AAP inh)
O=Cc1cn(Cc2c(F)cccc2Cl)c2ccccc12	none
Cc1cccc(N=C2c3cc([N+](=O)[O-])ccc3-c3c2cc([N+](=O)[O-])cc3[N+](=O)[O-])c1	PfG6PD inh 74.2 (no result: APOBEC3G inh, A3A deaminase, UBC9 SUMO inh, PfM18AAP inh) | PfG6PD confirm inactive
COc1ccc(-c2cc(=O)oc3c(C)c(OC(C)C(=O)N4C[C@H]5C[C@@H](C4)c4cccc(=O)n4C5)ccc23)cc1 (stereo partly drawn)	none
O=C(c1cccs1)C1CN2CCC1CC2 (stereo not drawn)	none
COc1ccc(-c2nn(Cc3ccccc3)cc2C(=O)NC2CC2)cc1OC	none (no result: UBC9 SUMO inh, PfM18AAP inh)
COc1cc2c(cc1OC)-c1c(OC)c(OC)cc3c1C(C2)N(C)CC3 (stereo not drawn)	PfG6PD inh 68.4 | PfG6PD confirm inactive
CC(=O)OC1N=C(c2ccc(Cl)cc2)c2cc(Br)ccc2NC1=O (stereo not drawn)	PfG6PD inh 77.8 | PfG6PD confirm inactive
CCN(CC)c1ccc(N=Cc2c(O)n(-c3ccccc3)c(=O)[nH]c2=O)cc1	none
